Shown are actives, neighbours in structure and some others; about 1.8% of the full set was active somewhere.
Apaf-1 inh: human Apaf-1 inhibition; O14727; reconstituted apoptosome caspase-3 activity, DEVD-Rh110 fluorescence; inhibition, % at 20 µM; hit rate 0.71% among 330,000; AID 489030; active = inhibition of at least 40% at 20 µM;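 also: plate controls were DMSO wells for no effect and DEVD-CHO caspase inhibitor wells for full effect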
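System – cell-free apoptosome with Apaf-1, procaspase-3 and caspase-9 · Buffer or medium – pH 7.5 Hepes buffer with CHAPS, BSA, DTT · Also added – cytochrome c with DEVD-Rh110 · Times – 30 min compound preincubation, 50 min activation, room temperature · Technique – Rh110 fluorescence intensity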
PAD4 inh: inhibitors of human PAD4; recombinant PAD4, RCA probe fluorescence polarization; inhibition, % at 6.36 µM; hit rate 0.41% among 330,000;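 active = percent inhibition above a cutoff equal to the mean of all tested compounds plus 3 SD, cut at about 15% in these data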;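 also: 0% = PAD4 with RCA probe and DMSO and 100% = probe without PAD4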
TDP2 inh: TDP2 (human) inhibition, absorbance primary screen; hit rate 0.34% among 370,000; inhibition, % at 12.8 µM; recombinant TDP2, T5PNP hydrolysis, p-nitrophenol absorbance 415 nm; AID 720702; O95551;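 active = inhibition above the mean of all tested compounds plus 3 SD, set per campaign, cut at about 25% in these data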;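 also: 0% = DMSO with enzyme and 100% = buffer with substrate but no TDP2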
Target sequence (O95551 whole entry, looked up): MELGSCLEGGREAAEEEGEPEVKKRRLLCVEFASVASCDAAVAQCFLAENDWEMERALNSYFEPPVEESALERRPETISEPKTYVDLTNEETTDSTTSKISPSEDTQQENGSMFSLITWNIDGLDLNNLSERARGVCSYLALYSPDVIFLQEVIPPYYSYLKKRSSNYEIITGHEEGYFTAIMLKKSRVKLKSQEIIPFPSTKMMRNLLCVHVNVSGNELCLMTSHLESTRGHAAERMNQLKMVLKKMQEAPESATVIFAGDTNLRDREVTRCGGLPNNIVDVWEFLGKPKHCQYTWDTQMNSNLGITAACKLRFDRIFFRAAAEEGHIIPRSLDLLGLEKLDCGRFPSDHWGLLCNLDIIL
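Incubation: 2 h at 37 °C; Test system: recombinant human TDP2; Quantity: enzyme 120 nM; Read-out basis: percent inhibition; Medium: 50 mM Tris-HCl pH 7.5 with Mg2+, KCl, DTT, BSA; Repeats: single replicate; Compound: 12.8 µM single point, 1% DMSO; Signal: epi absorbance; Reagent: 5 mM T5PNP chromogenic substrate; Benchmarks: no-enzyme high, DMSO-plus-enzyme low.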
GSTO1 inh: GSTO1 inhibition, counter-screen for RBBP9 inhibitors | AID 1974 | inhibition, % at 5.96 µM | hit rate 1.1% among 300,000 | recombinant GSTO1, activity-based probe fluorescence polarization;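 active = inhibition above the campaign mean inhibition plus 3 SD, cut at about 35% in these data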;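 also: 0% = GSTO1-1 with DMSO and 100% = wells lacking GSTO1-1 enzyme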
Target sequence (P78417 whole entry, looked up): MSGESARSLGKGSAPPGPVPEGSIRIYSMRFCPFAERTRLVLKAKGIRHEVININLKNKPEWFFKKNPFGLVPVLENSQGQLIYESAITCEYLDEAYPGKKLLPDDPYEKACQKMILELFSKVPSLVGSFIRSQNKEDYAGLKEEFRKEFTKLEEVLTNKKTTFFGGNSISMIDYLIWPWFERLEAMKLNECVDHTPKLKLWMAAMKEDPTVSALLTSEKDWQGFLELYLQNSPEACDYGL
Fh CTSL1 inh: blocks F. hepatica cathepsin L1 in PFM18AAP counter-screen; recombinant F. hepatica cathepsin L1, Z-Leu-Arg-MCA fluorescence; inhibition, % at 5.96 µM; hit rate 0.49% among 300,000; AID 1906;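 active = inhibition above the mean of all tested compounds plus 3 SD, set per screening campaign, cut at about 17% in these data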;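 also: 0% = plate median of test compound wells and 100% = 1 µM Z-Phe-Ala-diazomethylketone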
GSTO1 confirm: confirmation of human GSTO1 inhibitors | shares compounds with GSTO1 inh | recombinant GSTO1, probe fluorescence polarization | inhibition, % at 5.96 µM | hit rate 54% among 2,400 | AID 2176;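 active = inhibition above the primary screen's cutoff, its mean inhibition plus 3 SD, cut at about 35% in these data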;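 also: loss of polarization as inhibitors block binding of rhodamine sulfonate ester activity probe; 0% = GSTO1 with DMSO and 100% = wells lacking GSTO1 enzyme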
GSTO1 recomb ABPP: inhibitors of recombinant human GSTO1 | gel ABPP SE-Rh probe fluorescence | shares compounds with GSTO1 inh | inhibition, % at 1 µM | hit rate 30% among 130;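 active = inhibition of the enzyme GSTO1 above about 75%, limit read from the data; inactive = inhibition below that limit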
PAD4 confirm: confirmation of human PAD4 inhibitors; shares compounds with PAD4 inh; recombinant PAD4, RCA probe fluorescence polarization; inhibition, % at 6.36 µM; hit rate 28% among 1,200; AID 488796;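 active = mean inhibition across replicates above the hit cutoff set by the earlier primary screen, cut at about 15% in these data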;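 also: inhibitors block active-site labeling by the probe so polarization falls; 0% = PAD4 with probe and DMSO and 100% = probe without PAD4 enzyme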
Apaf-1 inh conf2: Apaf-1 inhibition, single-dose confirmed | AID 504614 | hit rate 25% among 1,800 | reconstituted apoptosome, caspase-3 DEVD-Rh110 fluorescence | shares compounds with Apaf-1 inh | inhibition, % at 20 µM;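 active = mean inhibition of at least 40% at 20 µM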;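 also: plate controls were DMSO wells for no effect and DEVD-CHO caspase inhibitor control wells for full effect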
Rh110 interf inh: counter-screen for Apaf-1 inhibitors: fluorescence interference. activation (fluorescence interference), % at 20 µM. shares compounds with Apaf-1 inh. Rh110 fluorescence interference, quenched caspase reaction. 1,800 tested, under 10 active. AID 504615;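 active = signal rise of 40% or more at 20 µM, treated as a fluorescence artifact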
Fluor interf inh: Apaf-1 inhibitor counter-screen fluorescence artifact. IC50, µM. shares compounds with Apaf-1 inh. 460 tested, under 10 active. fluorescence interference counterscreen, Apaf-1 assay format; call rule not given here
An asterisk follows results filed as active; nt = no result shown.

SMILES	Apaf-1 inh	PAD4 inh	TDP2 inh	GSTO1 inh	Fh CTSL1 inh	GSTO1 confirm	others
CC(NC(=O)OC1CC2CCC1(C)C2(C)C)P(=O)(Oc1ccccc1)Oc1ccccc1 (centres undefined)	nt	nt	7	nt	nt	nt
CC(C)CN(CC(C)C)c1ccc(C=C2C(=O)NC(=S)NC2=O)cc1[N+](=O)[O-]	16	-5	0	42*	0	27
CC1CCN(C(=O)CCl)CC1	2	1	5	93*	6	95*	GSTO1 recomb ABPP=83*
Cc1ccc(OC(=O)N(C)C[C@H]2OCc3cnnn3CCCC(=O)N([C@@H](C)CO)C[C@@H]2C)cc1	nt	nt	6	nt	nt	nt
COc1cc(O)c(C(=O)O)c(-c2cc(O)c(O)cc2C)c1	0	1	-10	64*	-1	23
c1ccc(-c2[nH]c[n+](CC3CO3)c2-c2ccccc2)cc1 (centres undefined)	51*	3	nt	76*	1	81*	GSTO1 recomb ABPP=24
C=C(C)Cn1c(=O)n(CC2CS2)c2ccccc21 (centres undefined)	2	-1	-1	50*	-1	46*
Clc1cc(Cl)cc(CN2Cc3ccccc3-n3nncc3C2)c1	nt	nt	-6	nt	nt	nt
CC(C)OCCCNC(=O)c1c(N)n(Cc2cccs2)c2nc3ccccc3nc12	95*	52*	-14	60*	6	-8	PAD4 confirm=2;Apaf-1 inh conf2=34;Rh110 interf inh=14
O=[N+]([O-])c1ccc(O)c([N+](=O)[O-])c1	4	1	-11	3	5	nt
C[C@]12CC[C@@H]3c4ccc(O)c(O)c4CC[C@H]3[C@@H]1CC[C@@H]2O	14	1	-20	61*	-4	8
O=C(NCCN1CCC2(CC1)C(=O)NCN2c1ccccc1)c1ccc(Cl)cc1	nt	nt	6	nt	nt	nt
CCN1C(=O)/C(=C/c2ccc3c(c2)CCN3CCCCl)C(=O)NC1=S	nt	-5	-1	56*	5	70*
CCCC(=O)N1c2ccc(Cl)cc2C(c2ccccc2)=NCC1C(=O)NC(C)(C)C (centres undefined)	nt	nt	-7	nt	nt	nt
COc1ccc(OC(=O)N(C)C[C@H]2OCc3cnnn3CCCC(=O)N([C@@H](C)CO)C[C@@H]2C)cc1	nt	nt	-6	nt	nt	nt
Cc1ncoc1C(=O)NCC1=C(c2ccc(S(C)(=O)=O)cc2)C[C@@H]2CC[C@H]1N2CCOc1ccccc1	nt	nt	0	nt	nt	nt
O=C(Cc1ccccc1)N1CCN(Cc2ccccc2Cl)CC1	9	1	11	1	-2	nt
CC(C)CNC(=O)c1c(N)n(Cc2ccc3c(c2)OCO3)c2nc3ccccc3nc12	96*	7	4	62*	6	1	Apaf-1 inh conf2=34;Rh110 interf inh=-2
COc1ccc(Cc2nccc3cc(OC)c(OC)cc23)cc1OC	21	-6	24	17	5	nt
O=C(NCCN1CCC2(CC1)C(=O)NCN2c1ccccc1)c1ccc(F)cc1	nt	nt	12	nt	nt	nt
CC[C@]12CCN(CC3(O)CC3)C(Cc3ccc(O)cc31)C2(C)C	nt	nt	5	nt	nt	nt
CN1CC[C@@]2(C)c3cc(O)ccc3N(C)C2O1 (some centres undefined)	92*	45*	nt	85*	0	51*	PAD4 confirm=9
CC(C)CNC(=O)c1c(N)n(Cc2ccco2)c2nc3ccccc3nc12	45*	-31	-2	42*	0	-1	Apaf-1 inh conf2=32;Rh110 interf inh=18
CN1c2ccc(Br)cc2[C@@H]2NCC[C@@H]2[C@@H]1CO	nt	nt	-7	nt	nt	nt
CCc1cc(=O)oc2cc(C)cc(OCC(=O)N3CCC(C(=O)O)(c4ccccc4)CC3)c12	-6	-3	10	-2	5	nt
SMILES	Apaf-1 inh	PAD4 inh	TDP2 inh	GSTO1 inh	Fh CTSL1 inh	GSTO1 confirm	others
COc1ccc(N2C(=O)/C(=C/c3ccc(C)o3)C(=O)NC2=S)cc1	6	nt	10	nt	nt	nt
COc1ccc(P2(=O)Nc3ccccc3N2)cc1	49*	-2	2	13	-3	nt	Apaf-1 inh conf2=21;Rh110 interf inh=8
O=C(COC(=O)Cc1ccccc1)NCCNC(=O)COC(=O)Cc1ccccc1	0	-3	8	5	0	nt
O=C1C(c2ccccc2)=C(N2CC2)c2ccccc21	6	-3	-6	41*	1	33
CN1CC[C@@]2(C)c3cc(O)ccc3N(C)[C@@H]12	nt	nt	13	nt	nt	nt
CCCCCCCSc1cc(OC)c(CCN(C)C)cc1OC	56*	1	-8	4	1	nt	Apaf-1 inh conf2=13;Rh110 interf inh=11
CCn1nc(-c2ccccc2)nc2c(=O)n(C)c(=O)nc1-2	98*	68*	nt	90*	114*	92*	PAD4 confirm=-4
CC(C)(C)c1ccc(O)c(N=Cc2c(O)ccc3ccccc23)c1	21	-6	-6	69*	1	8
Cn1cc(NC(=O)CCl)cn1	-20	-2	9	80*	0	89*
CC(=O)c1ccc(OCC(=O)N2CCCC(N3CCN(c4ccccc4C)CC3)C2)cc1 (centres undefined)	-1	-3	-3	4	-1	nt
CCCN1CCc2cccc3c2[C@H]1Cc1ccc(O)c(O)c1-3	53*	4	nt	93*	9	9	Apaf-1 inh conf2=13;Rh110 interf inh=10
COCCNC(=O)c1c(N)n(CCC(C)C)c2nc3ccccc3nc12	82*	40*	9	75*	-2	6	PAD4 confirm=-2;Apaf-1 inh conf2=30;Rh110 interf inh=9
COCCCNC(=O)c1c(NC(=O)c2ccco2)n(Cc2ccccc2)c2nc3ccccc3nc12	71*	-8	5	13	-4	nt	Apaf-1 inh conf2=-51;Rh110 interf inh=8;Fluor interf inh=>100
Cc1nc2c(=O)n(C)c(=O)nc-2n(C)n1	99*	77*	86*	98*	112*	96*	PAD4 confirm=69*;Apaf-1 inh conf2=100*;Rh110 interf inh=-3;Fluor interf inh=>100
CC(C)OC(=O)c1c(N)n(Cc2ccco2)c2nc3ccccc3nc12	4	-14	10	5	2	nt
Nc1c(C(=O)NCc2ccco2)c2nc3ccccc3nc2n1CCN1CCCCC1	5	-22	2	-11	0	nt
CC(C)(C)N1C(=O)NC(=O)/C(=C\c2ccc3c(c2)CCN3CCCCl)C1=O	7	1	19	38*	1	66*
O=C(O)CC1OCC=C2CN3CCC45C6=CC(=O)C(=O)C([N+](=O)[O-])=C6NC4C1C2CC35 (centres undefined)	nt	66*	nt	79*	106*	82*	PAD4 confirm=60*
CN1C(=O)C(Cc2ccccc2)C(=O)N(C)C1=O	nt	nt	10	nt	nt	nt

From PubChem
